Shown are actives, neighbours in structure and some others; about 2.7% of the full set was active somewhere.
ARFGAP1 inh: inhibitors of rat ARFGAP1 GAP activity, primary screen, biochemical, fluorescence polarization, GDP tracer; actives 0.26% (n = 360,000); Arfgap1-stimulated ARF1 GTP hydrolysis, GDP FP detection; inhibition, % at 16.5 µM; AID 651572, 2012;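 active = inhibition above a per-plate limit, mean inhibition of low control wells plus 3 SD, cut at about 25% in these data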
Target sequence (Q62848 1-136 limits assumed): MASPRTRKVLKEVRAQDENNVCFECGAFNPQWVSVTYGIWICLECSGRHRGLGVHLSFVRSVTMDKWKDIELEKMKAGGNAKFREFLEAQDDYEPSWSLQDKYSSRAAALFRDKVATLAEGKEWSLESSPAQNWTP
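Material: truncated rat Arfgap1 GAP domain; Incubation: compound-enzyme preincubation 20 min, reaction 120 min, detection 60 min, 25 °C; Read-out: percent inhibition of Arfgap1-stimulated GTP hydrolysis; Technique: FP, GDP Alexa 633 tracer displaced from anti-GDP antibody, 620/688 nm; Controls: No-Arfgap1 wells (100%) versus DMSO full-reaction wells (0%); Replication: single well per compound.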
ASAP1 GAP inh: inhibitors of human ASAP1 ArfGAP activity, primary screen, biochemical, fluorescence polarization; actives 0.19% (n = 360,000); inhibition, % at 16.5 µM; ASAP1-stimulated ARF1 GTP hydrolysis, GDP FP detection; AID 624377, 2012; in the data active = inhibition above about 25%
pPAFAH FP inh: pPAFAH enzyme inhibitors, primary screen, biochemical, fluorescence polarization, human; Platelet-activating factor acetylhydrolase (Homo sapiens), Q13093; recombinant pPAFAH, FP-rhodamine probe fluorescence polarization; inhibition, % at 3.39 µM; actives 1.5% (n = 330,000); AID 463082, 2010;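 active = inhibition above the mean inhibition across the screen plus 3 SD, cut at about 25% in these data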;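 also: inhibitors block binding of the rhodamine activity-based probe so polarization drops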
PAFAH1B3 FP inh: PAFAH1B3 enzyme inhibitors, primary screen, biochemical, fluorescence polarization, human; recombinant PAFAH1B3, FP-rhodamine probe; inhibition, % at 3.39 µM; actives 0.28% (n = 340,000); AID 492972, 2010;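 active = inhibition above the screen-wide average of all tested compounds plus 3 SD, cut at about 25% in these data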
Target sequence (Q15102 whole entry, looked up): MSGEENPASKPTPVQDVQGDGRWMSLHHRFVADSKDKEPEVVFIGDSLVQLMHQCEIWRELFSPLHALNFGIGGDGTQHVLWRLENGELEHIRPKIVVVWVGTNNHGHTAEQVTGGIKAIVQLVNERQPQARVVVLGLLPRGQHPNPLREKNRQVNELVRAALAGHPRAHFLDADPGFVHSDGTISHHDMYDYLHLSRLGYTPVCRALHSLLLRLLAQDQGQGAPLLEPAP
PAFAH1B2 FP inh: PAFAH1B2 enzyme inhibitors, primary screen, biochemical, fluorescence polarization, human; recombinant PAFAH1B2, FP-rhodamine activity probe; Platelet-activating factor acetylhydrolase IB subunit alpha2 (Homo sapiens), P68402; actives 1.2% (n = 340,000); inhibition, % at 3.39 µM; AID 492953, 2010;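 active = inhibition above the mean of all tested compounds plus 3 SD, cut at about 24% in these data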
Target sequence (P68402 whole entry, looked up): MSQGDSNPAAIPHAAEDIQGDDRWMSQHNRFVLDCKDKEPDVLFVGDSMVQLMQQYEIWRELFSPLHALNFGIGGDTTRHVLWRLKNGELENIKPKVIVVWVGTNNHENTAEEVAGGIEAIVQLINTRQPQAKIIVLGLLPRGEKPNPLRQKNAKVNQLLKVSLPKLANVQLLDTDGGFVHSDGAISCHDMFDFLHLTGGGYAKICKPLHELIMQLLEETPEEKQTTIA
PAFAH2 FP inh: PAFAH2 enzyme inhibitors, primary screen, biochemical, fluorescence polarization, human; Platelet-activating factor acetylhydrolase 2, cytoplasmic (Homo sapiens), Q99487; actives 0.99% (n = 340,000); inhibition, % at 3.39 µM; recombinant PAFAH2, FP-rhodamine activity probe; AID 492956, 2010;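 active = inhibition above the mean over all tested compounds plus 3 SD, cut at about 30% in these data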;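 also: inhibitors block probe labeling of enzyme so polarization drops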
ASAP1 inh confirm: ASAP1 GAP activity inhibitors, confirmation, biochemical, fluorescence polarization, human, triplicate; shares compounds with ASAP1 GAP inh; ASAP1-stimulated Arf1 GTPase, GDP fluorescence polarization; inhibition, % at 16.5 µM; actives 37% (n = 620); AID 624431, 2012;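 active = mean inhibition over triplicates exceeds the hit threshold derived for the earlier primary screening run, cut at about 25% in these data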
ARFGAP1 confirm: ARFGAP1 inhibitor hit confirmation, biochemical, fluorescence polarization, triplicate; ARFGAP1-stimulated ARF1 GTP hydrolysis, GDP tracer FP; shares compounds with ARFGAP1 inh; actives 30% (n = 890); inhibition, % at 16.5 µM;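 active = average inhibition over triplicates above the hit cutoff set in the earlier primary screen, cut at about 25% in these data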
Hits are given with their value; . = inactive; / = no result shown; + = active, no number.

SMILES | ARFGAP1 inh | ASAP1 GAP inh | pPAFAH FP inh | PAFAH1B3 FP inh | PAFAH1B2 FP inh | PAFAH2 FP inh | ASAP1 inh confirm | ARFGAP1 confirm
C=CCN1[C@@H](C)[C@H](c2ccccc2)Oc2cccc(NCCc3ccccc3)c2S1(=O)=O | . | . | / | / | / | / | / | /
Brc1ccccc1C1Cc2nnccc2CN1 (stereo not drawn) | . | . | / | / | / | / | / | /
Cn1c(=O)n(CCOc2ccc(Cl)cc2Cl)c2ccccc21 | 30 | 40 | . | . | . | . | 47 | 44
Cc1cc(C)c2nc3sc(=Cc4ccc(-c5ccccc5C(=O)O)o4)c(=O)n3c2c1 | . | . | / | / | / | / | / | /
COc1ccc(N2CCN(C(=S)NCc3ccccc3)CC2)cc1 | 38 | 37 | . | . | . | . | . | .
CC(=O)N(Cc1ccccc1)C(CC(=O)NCc1ccccc1)C(=O)O (stereo not drawn) | . | . | / | . | . | . | / | /
CCN(CC)CCOC(=O)c1ccc(N/C=C(/C#N)c2nc(-c3cc4ccccc4oc3=O)cs2)cc1 | 84 | 72 | / | . | . | . | 99 | 134
Cc1ccc(S(=O)(=O)N2CCN(CC(=O)Nc3ccccc3Cl)CC2)cc1 | . | . | . | . | . | . | / | /
CC(=O)Nc1ccc(NC(=O)c2ccc(-c3ccc([N+](=O)[O-])cc3)o2)cc1 | 62 | 130 | . | . | . | . | 164 | +
CCOC(=O)Cc1cc(=O)[nH]c(Nc2nc3ccccc3o2)n1 | . | . | . | . | . | . | / | /
C/C(=N/NC(=O)c1cccs1)c1ccc(NC(=O)COc2ccc(Cl)cc2Cl)cc1 | 38 | . | . | . | . | . | / | 53
CCN1CCN(Cc2ccc(NC(=O)c3cccc(-c4ccc5nc(NC(=O)C6CC6)sc5n4)c3)cc2C(F)(F)F)CC1 | 57 | 27 | / | / | / | / | 40 | 51
CN(C(=O)c1ccc(F)cc1)c1ccc(OCC(=O)Nc2ccccc2C(=O)O)cc1 | . | . | . | . | . | . | / | /
CC1CCN(C(=O)CNS(=O)(=O)c2ccc(Br)s2)CC1 | . | . | . | . | . | . | / | /
Cc1ccc(-c2ccc(/C=C3\SC(N4CCOCC4)=NC3=O)o2)cc1 | 37 | 49 | . | . | . | . | 116 | 87
COC(=O)[C@]12C[C@H](CC(=O)NCc3ccc(OC)c(OC)c3)C(=O)N(CCC3=CCCCC3)C1=C[C@H](C(C)(C)C)O[C@@H]2C | . | . | / | / | / | / | / | /
O=C(OCC(=O)c1ccc[nH]1)c1ccc(C(F)(F)F)cc1 | . | . | . | . | . | . | / | /
CCN(CC)CCOC(=O)c1ccc(N/C=C(/C#N)c2nc(-c3ccc(OC)cc3)cs2)cc1 | 28 | 48 | . | . | . | . | 51 | 55
COC(=O)CNC(c1ccccc1)c1cc(Br)ccc1NC(=O)OCc1ccccc1 (stereo not drawn) | . | . | . | . | . | . | / | /
O=C(NN=Cc1ccc2c(c1)OCO2)NN=Cc1ccc2c(c1)OCO2 | 31 | 34 | / | . | . | . | 72 | 62
O=C(c1ccc2c(c1)CCC2)N1CCN(Cc2ccccc2)CC1 | . | . | / | / | / | / | / | /
Cc1ccc2nc(SCC(=O)N3CCC(Cc4ccccc4)CC3)nc(=O)n2c1 | 59 | 26 | . | . | . | . | 41 | 68
O=C(NNC(=S)NC(=O)C12CC3CC(CC(C3)C1)C2)c1ccncc1 | 37.5 | . | . | . | 45.4 | . | / | .
COC(=O)c1cc2c(c3c4cc(OC)ccc4n(S(C)(=O)=O)c13)C(=O)N(C)C2 | . | . | / | / | / | / | / | /
Nc1nc(SCc2ccc(Cl)cc2Cl)nc2nc3c(cc12)CCCC3 | 47 | 31 | . | . | . | . | 69 | 68
SMILES | ARFGAP1 inh | ASAP1 GAP inh | pPAFAH FP inh | PAFAH1B3 FP inh | PAFAH1B2 FP inh | PAFAH2 FP inh | ASAP1 inh confirm | ARFGAP1 confirm
COc1ccc(N/N=C(/C#N)S(=O)(=O)c2nsc(C)c2C#N)cc1 | 28 | . | . | . | . | . | / | .
COc1ccc(N2C3=C(CC4=C2CC(C)(C)CC4=O)C(=O)CC(C)(C)C3)cc1 | . | . | . | . | . | . | / | /
COc1ccc(NC(=O)c2cccc3c(-c4cccnc4)coc23)cc1 | 26 | 32 | / | / | / | / | . | .
C[C@H](NC(=O)C[C@@H]1C[C@@H]2c3cc(NC(=O)C4CCC4)ccc3O[C@@H]2[C@@H](CO)O1)c1ccccc1 | . | . | / | / | / | / | / | /
O=C(/C=C/c1ccco1)Nc1ccc(-c2nc3ccccc3[nH]2)cc1 | 88 | 28 | . | . | . | . | 71 | 139
CC1=CC2=NC(=O)/C(=C\c3ccc(-c4cccc(Cl)c4)o3)C(=N)N2O1 | 41 | 58 | . | . | . | . | 87 | 131
COc1cc2c3nnc(-c4ccc(F)cc4)c-3cn(Cc3ccccc3)c2cc1OC | 36.2 | 79.3 | . | . | . | . | 59.8 | 29.2
N/C(=N\OC(=O)c1ccc(F)cc1)c1ccc(Br)cc1 | . | . | . | . | . | . | / | /
O=C(Nc1ccc2oc(-c3cccnc3)nc2c1)c1ccc2c(c1)OCCO2 | 42 | 27 | . | . | . | . | 38 | 114
CC(=O)c1ccc(-c2cnc3c(NC=O)cc(-c4ccc(N5CCN(C)CC5)cc4)cn23)cc1 | 63 | 81 | / | / | / | / | 155 | 139
CCCn1nc(C(=O)OCC(=O)Nc2ccc(C)cc2)c2ccccc2c1=O | . | . | . | . | . | . | / | /
CN(C)CCNC(=O)c1cccc(-c2cnc3c(NC=O)cc(/C=C/c4ccccc4)cn23)c1 | 34.5 | 42.0 | / | / | / | / | 36.7 | 44.7
CCC(=O)N(C)C[C@@H]1Oc2ncc(Br)cc2C(=O)N([C@@H](C)CO)C[C@H]1C | . | . | / | / | / | / | / | /
O=C(OCC(=O)N1CCN(C(=O)c2ccco2)CC1)c1cc(-c2ccc(Cl)c(Cl)c2Cl)nc2ccccc12 | 36 | . | . | . | . | . | / | 45
COc1ccc(NC(=O)c2ccc3c(c2)C(=O)N(Cc2ccncc2)C3=O)cc1S(N)(=O)=O | 35 | . | . | . | . | . | / | .
Cn1c(=O)c2c(nc(SCc3cccnc3)n2Cc2ccccc2)n(C)c1=O | 25.8 | . | . | . | . | . | / | .
Cc1nc2cc[nH]n2c(=O)c1CCc1ccccc1 | . | . | / | / | / | / | / | /
CN(C)S(=O)(=O)N1C(=O)c2ccccc2C1=O | . | . | . | . | . | . | / | /
COc1cccc(NC(=O)Cn2nnc(C(=O)Nc3cc(Cl)ccc3OC)c2N)c1 | 138 | 77 | . | . | . | . | 109 | 199

Compound activity: PubChem, The Scripps Research Institute Molecular Screening Center
